Usually IC50 stands for the midpoint of a concentration-inhibition curve.

Experimental findings from publication PMC9324959 (Angewandte Chemie (International Ed. in English), 2022) are described below.

A value given as a limit tells only on which side of the number the result lay.

System in the first series: not listed separately
Nature of the series: Cytotoxicity assay. The series is classed as cell-based. The settings on record: human, HeLa cells. Put shortly:
(§1)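 Where cells were clearly affected but the curve could not be fitted, the value was flagged. "n/a" marks no effect under the conditions tested.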
`CCC(=O)Nc1ccc(-c2csc(Nc3cccc(F)c3)n2)cc1` [Compound 11, N-[4-[2-(3-fluoroanilino)thiazol-4-yl]phenyl]propanamide]: 38 µM corresponded to half-maximal inhibition (IC50 at 72 h).

In turn, `CC(=O)Nc1ccc(-c2csc(Nc3cccc(Cl)c3)n2)cc1` [Compound 20] had a half-inhibitory concentration (IC50) at 72 h of 19 µM.

For `CC(=O)Nc1ccc(-c2csc(Nc3ccccc3)n2)cc1` [Compound 4], inhibition was half-maximal at 48 µM (IC50 at 72 h).

`COc1cccc(Nc2nc(-c3ccc(NC(C)=O)cc3)cs2)c1` [Compound 22] registered an IC50 at 72 h of 43 µM.

`CC(=O)Nc1ccc(-c2csc(Nc3cccc(O)c3)n2)cc1` [Compound 21] yielded an IC50 at 72 h of 50 µM.

Compound `CC(=O)Nc1ccc(-c2csc(Nc3ccccc3C(F)(F)F)n2)cc1` [Compound 17] came in with an IC50 at 72 h of 71 µM.

In the case of `O=C(Nc1ccc(-c2csc(Nc3cccc(F)c3)n2)cc1)C1CC1` [Compound 13], half-maximal inhibition (IC50 at 72 h) was put at 38 µM.

The compound `CC(C)C(=O)Nc1ccc(-c2csc(Nc3cccc(F)c3)n2)cc1` [Compound 12] yielded a half-inhibitory concentration (IC50) at 72 h of 34 µM.

Consider `CC(=O)Nc1ccc(-c2csc(Nc3ccc(F)cc3)n2)cc1` [Compound 10], for which the concentration for half-maximal inhibition (IC50) at 72 h is greater than 80 µM.

In turn, `CC(=O)Nc1ccc(-c2csc(Nc3ccccc3C)n2)cc1` [Compound 14] registered a 50% inhibitory concentration (IC50) at 72 h of 59 µM.

`CC(=O)Nc1ccc(-c2csc(Nc3ccccc3F)n2)cc1` [Compound 8] had an IC50 at 72 h greater than 80 µM.

Compound `CC(=O)Nc1ccc(-c2csc(Nc3cccc(C)c3)n2)cc1` [Compound 15] came in with an IC50 at 72 h of 37 µM.

In another series the test system is HeLa cells. Nature of the series: Cytotoxicity assay. Format: cell-based. The following applies: under the conditions used. Put shortly: as §1
As for `CC(=O)Nc1ccc(-c2csc(Nc3ccc(C(F)(F)F)cc3)n2)cc1` [Compound 19], the “cytotoxicity (in words)” value was “abrogated activity”.

Take `CC(=O)Nc1ccc(-c2csc(NC(=O)c3ccccc3)n2)cc1` [Compound 6]: the “cytotoxicity (in words)” value is reported as “not cytotoxic”.
